For test [1], the target named is T1, 3-hydroxy-3-methylglutaryl-coenzyme A reductase (Rattus norvegicus, UniProt P51639).
T1 sequence (P51639 whole entry): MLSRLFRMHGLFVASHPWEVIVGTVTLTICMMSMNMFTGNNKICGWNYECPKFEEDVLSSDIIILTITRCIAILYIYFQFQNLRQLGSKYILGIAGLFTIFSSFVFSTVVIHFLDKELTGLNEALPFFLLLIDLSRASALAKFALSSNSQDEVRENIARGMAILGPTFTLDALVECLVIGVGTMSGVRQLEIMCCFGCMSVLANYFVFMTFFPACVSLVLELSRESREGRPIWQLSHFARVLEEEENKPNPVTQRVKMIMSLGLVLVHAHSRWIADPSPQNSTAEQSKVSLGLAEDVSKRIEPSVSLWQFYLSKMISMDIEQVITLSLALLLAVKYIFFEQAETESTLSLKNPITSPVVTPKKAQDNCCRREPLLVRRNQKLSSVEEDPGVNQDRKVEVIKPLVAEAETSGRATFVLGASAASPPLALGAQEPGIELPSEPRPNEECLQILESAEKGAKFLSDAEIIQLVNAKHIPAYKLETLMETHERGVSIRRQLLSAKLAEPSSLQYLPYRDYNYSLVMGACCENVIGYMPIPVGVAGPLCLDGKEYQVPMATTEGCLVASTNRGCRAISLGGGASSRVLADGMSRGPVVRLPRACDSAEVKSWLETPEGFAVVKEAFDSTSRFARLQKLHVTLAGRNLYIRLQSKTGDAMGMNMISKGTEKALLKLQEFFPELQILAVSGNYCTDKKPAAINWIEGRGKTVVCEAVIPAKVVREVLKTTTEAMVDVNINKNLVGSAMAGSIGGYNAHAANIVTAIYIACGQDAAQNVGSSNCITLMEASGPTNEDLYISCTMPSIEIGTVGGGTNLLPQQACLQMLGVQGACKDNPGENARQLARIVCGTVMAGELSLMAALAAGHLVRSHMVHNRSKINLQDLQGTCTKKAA
Nature of the test: Inhibition of solubilized partially purified rat liver HMG-CoA reductase. An outline of the steps: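 Enzyme inhibition was tested at four or five test-compound concentrations, and percentage inhibition was plotted against concentration. IC50 came from a straight line fitted to these points by least squares. The full protocol is given in part 1 of the series.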

Test [2] addresses T2, 3-hydroxy-3-methylglutaryl-coenzyme A reductase (Rattus norvegicus) (UniProt P51639).
T2 sequence (whole entry): T1 sequence (P51639 whole entry)
Nature of the test: Inhibitory potency against purified rat liver HMG-CoA reductase relative to compactin.

The text below walks through data of ChEMBL document CHEMBL1123390, “3-Hydroxy-3-methylglutaryl-coenzyme A reductase inhibitors. 3. 7-(3,5-Disubstituted [1,1'-biphenyl]-2-yl)-3,5-dihydroxy-6-heptenoic acids and their lactone derivatives” (J Med Chem, 1986).

For orientation: IC50 means the point on the concentration scale where inhibition reaches its midpoint.

In turn, `Cc1cc(C)c(/C=C/[C@@H]2C[C@@H](O)CC(=O)O2)c(/C=C/c2ccc(Cl)cc2)c1` returned an IC50 in test [1] of 630 nM. The same molecule registered a Relative potency in test [2] of 2.4.
The molecule `Cc1cc(C)c(/C=C/[C@@H]2C[C@@H](O)CC(=O)O2)c(-c2cc(C)c(F)c(C)c2)c1` returned an IC50 in test [1] of 10 nM. The Relative potency in test [2] was determined as 150.
Consider `Cc1cc(C)c(/C=C/[C@@H]2C[C@@H](O)CC(=O)O2)c(-c2ccc(F)c(C)c2)c1` (stereo in doubt; 110(-)) [listing 1 of 2 here], for which the IC50 in test [1] is 7300 nM.
The same measure, in the same setting: the value for `O=C1C[C@H](O)C[C@@H](/C=C/c2c(Cl)cc(Cl)cc2-c2ccc(F)cc2)O1` (stereo in doubt; 100) [listing 1 of 2 here] was 24 nM.
As for `CCc1cccc(-c2cc(Cl)cc(Cl)c2/C=C/[C@@H]2C[C@@H](O)CC(=O)O2)c1`, in test [1], the IC50 stood at 44 nM. Moreover, the Relative potency in test [2] was 30.
In test [1], `Cc1cc(C)c(/C=C/[C@@H]2C[C@@H](O)CC(=O)O2)c(-c2ccc(Cl)c(Cl)c2)c1` gave an IC50 of 8 nM. The Relative potency in test [2] stood at 175.
On to `O=C1C[C@H](O)C[C@@H](/C=C/c2ccccc2-c2ccccc2)O1`, for which the Relative potency in test [2] worked out at 0.63.
On the same count and under the same terms, the value for `O=C1C[C@H](O)C[C@@H](/C=C/c2c(Cl)cc(Cl)cc2-c2ccc(F)cc2)O1` (stereo in doubt; 100) [listing 2 of 2 here] was 100.
`Cc1cc(-c2cccc(Cl)c2/C=C/[C@@H]2C[C@@H](O)CC(=O)O2)ccc1F`: in test [1], the IC50 was found to be 30 nM. This molecule also gave a Relative potency in test [2] of 40.
Molecule `O=C1C[C@H](O)C[C@@H](/C=C/c2c(Cl)cc(Cl)cc2CCc2ccccc2)O1` had an IC50 in test [1] of 430 nM. The same molecule had a Relative potency in test [2] of 2.8.
As for `Cc1ccc(C)c(-c2ccc(Cl)c(Cl)c2)c1/C=C/[C@@H]1C[C@@H](O)CC(=O)O1`, 13 nM corresponded to half-maximal inhibition in test [1] (IC50). The same molecule displayed a Relative potency in test [2] of 123.
The molecule `Cc1cc(C)c(/C=C/[C@@H]2C[C@@H](O)CC(=O)O2)c(-c2ccc(F)cc2)c1` had an IC50 in test [1] of 13 nM. In test [2], this molecule came in with a Relative potency of 96.
In turn, `Cc1cc(C)c(/C=C/[C@@H]2C[C@@H](O)CC(=O)O2)c(-c2ccc(F)c(C)c2)c1` (stereo in doubt; 110 (+)) [listing 1 of 2 here] displayed a Relative potency in test [2] of 289.
For `Cc1ccc(-c2cc(Cl)cc(Cl)c2/C=C/[C@@H]2C[C@@H](O)CC(=O)O2)cc1`, in test [1], the midpoint of inhibition, the IC50, lay at 190 nM. The same molecule came in with a Relative potency in test [2] of 11.
Regarding `O=C1C[C@H](O)C[C@@H](/C=C/c2c(Cl)cc(Cl)cc2-c2ccc(F)cc2)O1` (stereo in doubt; 100(i)i) [listing 1 of 2 here], the Relative potency in test [2] was 5.
As for `O=C1C[C@H](O)C[C@@H](/C=C/c2c(Cl)cc(Cl)cc2-c2ccccc2)O1`, the IC50 in test [1] is 80 nM. For the same molecule, the Relative potency in test [2] is 26.
`Cc1cc(C)c(/C=C/[C@@H]2C[C@@H](O)CC(=O)O2)c(-c2ccc(F)c(C)c2)c1` (stereo in doubt; 110(-)) [listing 2 of 2 here] showed a Relative potency in test [2] of 0.18.
For the molecule `O=C1C[C@H](O)C[C@@H](/C=C/c2ccc(Cl)cc2Cl)O1`, the Relative potency in test [2] was 0.06.
Regarding `Cc1cc(-c2cc(Cl)cc(C)c2/C=C/[C@@H]2C[C@@H](O)CC(=O)O2)ccc1F`, in test [1], the IC50 amounted to 6 nM. The same molecule displayed a Relative potency in test [2] of 233.
`O=C1C[C@H](O)CC(CCc2c(Cl)cc(Cl)cc2Cc2ccccc2)O1` (some centres undefined): in test [1], it took 530 nM to reach half-maximal inhibition (IC50). Also, in test [2], the Relative potency is 4.3.
`Cc1cc(C)c(/C=C/[C@@H]2C[C@@H](O)CC(=O)O2)c(-c2ccc(F)c(C)c2)c1` (stereo in doubt; 110) [listing 1 of 2 here] displayed an IC50 in test [1] of 7 nM.
On to `Cc1cccc(-c2cc(Cl)cc(Cl)c2/C=C/[C@@H]2C[C@@H](O)CC(=O)O2)c1`, for which, in test [1], the IC50 is 16 nM. This molecule also yielded a Relative potency in test [2] of 94.
For the molecule `Cc1cc(C)cc(-c2cc(C)cc(C)c2/C=C/[C@@H]2C[C@@H](O)CC(=O)O2)c1`, the IC50 in test [1] worked out at 15 nM. Moreover, the Relative potency in test [2] worked out at 80.
`O=C1C[C@H](O)CC(CCc2c(Cl)cc(Cl)cc2-c2ccccc2)O1` (some centres undefined): it took 100 nM to reach half-maximal inhibition in test [1] (IC50). For the same molecule, in test [2], the Relative potency was determined as 18.
For `Cc1cc(C)c(/C=C/[C@@H]2C[C@@H](O)CC(=O)O2)c(-c2ccc(F)c(CO)c2)c1` the same measures were 49 nM and 26.5.
The molecule `O=C1C[C@H](O)C[C@@H](/C=C/c2c(Cl)cc(Cl)cc2-c2cccc(F)c2)O1` yielded an IC50 in test [1] of 70 nM. In test [2], this molecule came in with a Relative potency of 38.6.
Regarding `COc1ccc(-c2cc(Cl)cc(Cl)c2/C=C/[C@@H]2C[C@@H](O)CC(=O)O2)cc1`, the IC50 in test [1] came out at 470 nM. Moreover, in test [2], the Relative potency was 2.6.
For `O=C1C[C@H](O)C[C@@H](/C=C/c2c(Cl)cc(Cl)cc2-c2ccc(Cl)cc2)O1` the same measures were 36 nM and 58.
For `O=C1C[C@H](O)C[C@@H](/C=C/c2c(F)cc(F)cc2-c2ccc(F)cc2)O1` the same measures were 860 nM and 3.5.
`Cc1cc(C)c(/C=C/[C@@H]2C[C@@H](O)CC(=O)O2)c(-c2ccc(F)c(C)c2)c1` (stereo in doubt; 110 (+)) [listing 2 of 2 here]: the IC50 in test [1] came out at 7.6 nM. This lies in the single-digit nanomolar range.
The molecule `Cc1cc(Cl)c(/C=C/[C@@H]2C[C@@H](O)CC(=O)O2)c(-c2ccc(F)c(C)c2)c1` yielded an IC50 in test [1] of 13 nM. The molecule further registered a Relative potency in test [2] of 92.
On to `O=C1C[C@H](O)C[C@@H](/C=C/c2c(Cl)cc(Cl)cc2-c2ccc(F)cc2)O1` (stereo in doubt; 100(i)i) [listing 2 of 2 here], for which, in test [1], half-maximal inhibition (IC50) was put at 260 nM.
`O=C1C[C@H](O)C[C@@H](/C=C/c2c(Cl)cc(Cl)cc2-c2ccc(F)cc2)O1` (stereo in doubt; 100(+)h) [listing 1 of 2 here] had a Relative potency in test [2] of 280.
For `Cc1cc(F)ccc1-c1cc(Cl)cc(Cl)c1/C=C/[C@@H]1C[C@@H](O)CC(=O)O1`, half-maximal inhibition in test [1] (IC50) required 36 nM. In test [2], this molecule returned a Relative potency of 33.
As to `O=C1C[C@H](O)CC(CCc2ccccc2-c2ccccc2)O1` (some centres undefined), half-maximal inhibition in test [1] (IC50) was put at 44000 nM. This molecule also showed a Relative potency in test [2] of 0.44.
Regarding `O=C1C[C@H](O)C[C@@H](/C=C/c2c(Cl)cc(Cl)cc2-c2cc(Cl)cc(Cl)c2)O1`, the IC50 in test [1] was 37 nM. The Relative potency in test [2] stood at 78.
In test [1], `O=C1C[C@H](O)C[C@@H](/C=C/c2c(Cl)cc(Cl)cc2-c2ccc(F)cc2)O1` (stereo in doubt; 100(+)h) [listing 2 of 2 here] came in with an IC50 of 5 nM.
Regarding `Cc1ccccc1-c1cc(Cl)cc(Cl)c1/C=C/[C@@H]1C[C@@H](O)CC(=O)O1`, in test [1], the IC50 was determined as 370 nM. In test [2], the Relative potency was 3.2.
In test [2], `Cc1cc(C)c(/C=C/[C@@H]2C[C@@H](O)CC(=O)O2)c(-c2ccc(F)c(C)c2)c1` (stereo in doubt; 110) [listing 2 of 2 here] displayed a Relative potency of 171.
In turn, `Cc1cc(-c2cc(Cl)cc(Cl)c2/C=C/[C@@H]2C[C@@H](O)CC(=O)O2)ccc1F` gave an IC50 in test [1] of 29 nM. The molecule also showed a Relative potency in test [2] of 100.
For `O=C1C[C@H](O)C[C@@H](/C=C/c2c(Cl)cc(Cl)cc2-c2ccc(Cl)c(Cl)c2)O1` the same measures were 25 nM and 116.
On to `Cc1cc(C)cc(-c2cc(Cl)cc(Cl)c2/C=C/[C@@H]2C[C@@H](O)CC(=O)O2)c1`, for which the IC50 in test [1] is 13 nM. Besides, the Relative potency in test [2] was 115.
Consider `COc1cccc(-c2cc(Cl)cc(Cl)c2/C=C/[C@@H]2C[C@@H](O)CC(=O)O2)c1`, for which, in test [1], the IC50 was determined as 50 nM. Moreover, the Relative potency in test [2] came out at 26.
The molecule `Cc1cc(C)c(CCC2C[C@@H](O)CC(=O)O2)c(-c2ccc(F)c(C)c2)c1` (some centres undefined) showed an IC50 in test [1] of 22 nM. The molecule also yielded a Relative potency in test [2] of 45.
